Laboratory results from ChEMBL document CHEMBL4270613, “Design, synthesis, biological evaluation and structure-activity relationship of sophoridine derivatives bearing pyrrole or indole scaffold as potential antitumor agents” (Eur J Med Chem, 2018).
Active and inactive are the calls of the source. The rule behind the calls is not given here.

Tests used:
[1] = test system: HepG2; assay: Antitumor activity against human HepG2 cells xenografted in nude mouse assessed as tumor growth inhibition at 40 mg/kg for 25 days; format: functional, organism-based
Procedure, shortened: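 HepG2 xenografts were grown in nude mice and dosed at 40 mg/kg alongside a vehicle group. Tumour volume and body weight were recorded every 2 days. At the end, tumours were excised and weighed. Groups were compared with the vehicle group.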

[2] = test system: HepG2; assay: Induction of apoptosis in human HepG2 cells after 24 hrs by Annexin V-FITC/propidium iodide staining based flow cytometry; format: functional, cell-based
Procedure, shortened: (§1)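 HepG2 treated at 0, 0.75, 1.5 and 3 µM for 24 h, then Annexin V-FITC/PI dual staining and quantification by flow cytometry.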

[3] = test system: HepG2; assay: Induction of apoptosis in human HepG2 cells assessed as early apoptotic cells at 1.5 uM after 24 hrs by Annexin V-FITC/propidium iodide staining based flow cytometry (reference value: 1%); format: functional; procedure, shortened: as §1
[4] = test system: HeLa; assay: Antiproliferative activity against human HeLa cells after 72 hrs by MTT assay; format: functional, cell-based
[5] = test system: CNE; assay: Antiproliferative activity against human CNE1 cells after 72 hrs by MTT assay; format: functional, cell-based
[6] = test system: HepG2; assay: Antiproliferative activity against human HepG2 cells after 72 hrs by MTT assay; format: functional, cell-based; conditions: HepG2, 72 h
[7] = test system: HepG2; assay: Induction of apoptosis in human HepG2 cells assessed as necrotic cells at 0.75 uM after 24 hrs by Annexin V-FITC/propidium iodide staining based flow cytometry (reference value: 1.18%); format: functional; procedure, shortened: as §1
[8] = test system: HepG2; assay: Induction of apoptosis in human HepG2 cells assessed as late apoptotic cells at 3 uM after 24 hrs by Annexin V-FITC/propidium iodide staining based flow cytometry (reference value: 1.6%); format: functional; procedure, shortened: as §1
[9] = test system: HepG2; assay: Induction of apoptosis in human HepG2 cells assessed as live cells at 3 uM after 24 hrs by Annexin V-FITC/propidium iodide staining based flow cytometry (reference value: 96.2%); format: functional; procedure, shortened: as §1
[10] = test system: HepG2; assay: Upregulation of Bax protein expression in human HepG2 cells after 24 hrs by Western blot analysis; format: functional, cell-based
Procedure, shortened: (§2)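 HepG2 treated at 0, 0.75, 1.5 and 3 µM for 24 h, then western blot for Bax, Bcl-2 and cleaved caspase-3.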

[11] = test system: HepG2; assay: Induction of apoptosis in human HepG2 cells assessed as necrotic cells at 1.5 uM after 24 hrs by Annexin V-FITC/propidium iodide staining based flow cytometry (reference value: 1.18%); format: functional; procedure, shortened: as §1
[12] = test system: HepG2; assay: Induction of apoptosis in human HepG2 cells assessed as necrotic cells at 3 uM after 24 hrs by Annexin V-FITC/propidium iodide staining based flow cytometry (reference value: 1.18%); format: functional; procedure, shortened: as §1
[13] = test system: HepG2; assay: Induction of apoptosis in human HepG2 cells assessed as live cells at 1.5 uM after 24 hrs by Annexin V-FITC/propidium iodide staining based flow cytometry (reference value: 96.2%); format: functional; procedure, shortened: as §1
[14] = molecular target: T1, DNA topoisomerase 1 (Homo sapiens) (UniProt P11387); assay: Inhibition of recombinant human topoisomerase-1 using supercoiled pBR322 DNA as substrate after 45 mins by ethidium bromide staining based gel electrophoresis method
T1 sequence (whole entry): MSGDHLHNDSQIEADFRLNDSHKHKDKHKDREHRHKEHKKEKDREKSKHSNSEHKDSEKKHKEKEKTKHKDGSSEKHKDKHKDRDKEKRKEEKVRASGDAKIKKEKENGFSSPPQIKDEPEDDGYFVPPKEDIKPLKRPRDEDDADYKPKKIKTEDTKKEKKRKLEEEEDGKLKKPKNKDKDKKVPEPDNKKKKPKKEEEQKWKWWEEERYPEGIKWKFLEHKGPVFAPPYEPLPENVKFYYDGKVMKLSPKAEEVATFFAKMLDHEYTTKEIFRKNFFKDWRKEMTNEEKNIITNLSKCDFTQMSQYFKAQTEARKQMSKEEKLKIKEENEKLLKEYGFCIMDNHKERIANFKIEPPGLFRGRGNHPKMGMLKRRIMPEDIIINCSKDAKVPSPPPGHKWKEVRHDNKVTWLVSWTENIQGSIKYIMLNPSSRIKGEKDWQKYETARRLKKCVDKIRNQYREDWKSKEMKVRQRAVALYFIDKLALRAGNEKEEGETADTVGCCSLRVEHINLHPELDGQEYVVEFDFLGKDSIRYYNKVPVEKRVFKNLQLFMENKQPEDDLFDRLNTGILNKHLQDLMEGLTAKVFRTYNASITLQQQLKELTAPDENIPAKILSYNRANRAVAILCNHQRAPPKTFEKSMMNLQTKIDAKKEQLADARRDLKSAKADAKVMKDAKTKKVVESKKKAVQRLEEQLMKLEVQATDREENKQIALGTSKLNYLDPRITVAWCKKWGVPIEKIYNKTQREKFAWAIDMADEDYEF
Procedure, shortened: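 Plasmid relaxation assay: pBR322 DNA with Topo I plus DMSO vehicle, test compound at 1000, 500, 250 or 100 µM, or CPT at 100 µM as control; DNA alone as reference lane; products resolved on gel.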

[15] = test system: HepG2; assay: Induction of apoptosis in human HepG2 cells assessed as early apoptotic cells at 0.75 uM after 24 hrs by Annexin V-FITC/propidium iodide staining based flow cytometry (reference value: 1%); format: functional; procedure, shortened: as §1
[16] = test system: HepG2; assay: Downregulation of Bcl2 protein expression in human HepG2 cells after 24 hrs by Western blot analysis; format: functional, cell-based; procedure, shortened: as §2
[17] = test system: MCF7; assay: Antiproliferative activity against human MCF7 cells after 72 hrs by MTT assay; format: functional, cell-based; conditions: MCF7, 72 h
[18] = test system: HepG2; assay: Induction of apoptosis in human HepG2 cells assessed as late apoptotic cells at 0.75 uM after 24 hrs by Annexin V-FITC/propidium iodide staining based flow cytometry (reference value: 1.6%); format: functional; procedure, shortened: as §1
[19] = test system: HepG2; assay: Upregulation of cleaved caspase-3 protein expression in human HepG2 cells at 0.75 to 3 uM after 24 hrs by Western blot analysis; format: functional, cell-based; procedure, shortened: as §2
[20] = test system: HepG2; assay: Induction of apoptosis in human HepG2 cells assessed as early apoptotic cells at 3 uM after 24 hrs by Annexin V-FITC/propidium iodide staining based flow cytometry (reference value: 1%); format: functional; procedure, shortened: as §1
[21] = test system: CNE-2; assay: Antiproliferative activity against human CNE2 cells after 72 hrs by MTT assay; format: functional, cell-based; conditions: CNE-2, 72 h
[22] = test system: Mus musculus; assay: Toxicity in nude mouse xenografted with human HepG2 cells assessed as change in body weight at 40 mg/kg for 25 days; format: organism-based; conditions: in vivo, 600 h
Procedure, shortened: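 Nude mice bearing HepG2 xenografts dosed at 40 mg/kg against vehicle; body weight and tumor volume measured every 2 days; tumors weighed at end.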

[23] = test system: HepG2; assay: Antiproliferative activity against human HepG2 cells after 48 hrs by MTT assay; format: functional, cell-based; conditions: HepG2, 48 h
Procedure, shortened: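 HepG2 exposed to compounds for 48 h; MTT readout; camptothecin positive control; IC50 calculated; mean ± SD of three independent experiments, each in triplicate.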

[24] = test system: HepG2; assay: Induction of apoptosis in human HepG2 cells assessed as live cells at 0.75 uM after 24 hrs by Annexin V-FITC/propidium iodide staining based flow cytometry (reference value: 96.2%); format: functional; procedure, shortened: as §1
[25] = test system: SMMC-7721; assay: Antiproliferative activity against human SMMC7721 cells after 72 hrs by MTT assay; format: functional, cell-based; conditions: SMMC-7721, 72 h
[26] = test system: HepG2; assay: Induction of apoptosis in human HepG2 cells assessed as late apoptotic cells at 1.5 uM after 24 hrs by Annexin V-FITC/propidium iodide staining based flow cytometry (reference value: 1.6%); format: functional; procedure, shortened: as §1

With O=C1CCC[C@@H]2[C@H]3CCCN4CCC[C@H](CN12)[C@@H]34 the TGI [1] was “inactive”.
In the case of COc1ccc2c(c1)c(/C=C1\CC[C@@H]3[C@H]4CCCN5CCC[C@H](CN3C1=O)[C@@H]45)cn2Cc1ccc(OCc2ccccc2)cc1, the Activity [2] is reported as “Dose-dependent effect”, the Activity [3] is reported as 9.49% and the IC50 [4] is reported as 1440 nM. For the same compound, the IC50 [5] was 1890 nM, the IC50 [6] was 930 nM and the Activity [7] was 2.58%. For the same compound, the Activity [8] was 7.69%, the Activity [9] was 57% and the Activity [10] was “Dose-dependent effect”. It also gave an Activity [11] of 0.94%, an Activity [12] of 1.52% and an Activity [13] of 78%. For the same compound, the inhibition [14] was “Dose-dependent effect”, the Activity [15] was 6.71% and the Activity [16] was “Dose-dependent effect”. For the same compound, the IC50 [17] was 940 nM, the Activity [18] was 3.09% and the Activity [19] was “Active”. For the same compound, the Activity [20] was 33.8%, the IC50 [21] was 1240 nM and the Activity [22] was “Non-Toxic”. It also gave an IC50 [23] of 1960 nM, an Activity [24] of 87.6% and an IC50 [25] of 1320 nM. For the same compound, the Activity [26] was 11.5% and the TGI [1] was “Active”.
CC[C@@]1(O)C(=O)OCc2c1cc1n(c2=O)Cc2cc3ccccc3nc2-1 [CAMPTOTHECIN] was tested, and the IC50 [4] was 660 nM, the IC50 [5] was 340 nM and the IC50 [6] was 1360 nM. For the same compound, the IC50 [17] was 420 nM, the IC50 [21] was 980 nM and the IC50 [23] was 6080 nM. For the same compound, the IC50 [25] was 1080 nM.
